Test results published in PubChem BioAssay AID2300 (The Scripps Research Institute Molecular Screening Center, 2010).
Out of some 320,000 compounds screened, about 380 (0.12%) were called active. The list comes from a sample in which actives are over-represented; it also holds similar structures and randomly drawn compounds. A number with no mark means an inactive call.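 Rule for the calls: active = percent inhibition above the cutoff of mean plus 3 SD of all tested compounds, set per screening campaign (cut at about 20% in these data); inactive = the rest.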

Biological target: Photoreceptor-specific nuclear receptor (Homo sapiens) (UniProt Q9Y5X4)
Assay: inhibitors of NR2E3-RetCOR corepressor binding, primary screen, NR2E3 agonist project, biochemical, TR-FRET, GST-NR2E3, biotin-RetCOR (AID 2300);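 note: 0% = DMSO wells and 100% = biotin wells as full block of FRET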
Settings: 1536-well, at 4.78 µM, hits give high values
Outline: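 Test system: GST-NR2E3 and biotin-RetCOR proteins | Quantity: 1.35 nM GST-tagged NR2E3 final | Medium: Tris pH 7.5 | Also added: 7 nM biotin-RetCOR | Dosing: Compound at 4.8 µM, single dose | Timing: 5 h at 4 °C | Detection: Time-resolved FRET | Read-out basis: Percent inhibition | Benchmarks: Biotin wells as high control, 0.6% DMSO wells as low control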

Sequence of Photoreceptor-specific nuclear receptor (Homo sapiens) (Q9Y5X4 whole entry, looked up): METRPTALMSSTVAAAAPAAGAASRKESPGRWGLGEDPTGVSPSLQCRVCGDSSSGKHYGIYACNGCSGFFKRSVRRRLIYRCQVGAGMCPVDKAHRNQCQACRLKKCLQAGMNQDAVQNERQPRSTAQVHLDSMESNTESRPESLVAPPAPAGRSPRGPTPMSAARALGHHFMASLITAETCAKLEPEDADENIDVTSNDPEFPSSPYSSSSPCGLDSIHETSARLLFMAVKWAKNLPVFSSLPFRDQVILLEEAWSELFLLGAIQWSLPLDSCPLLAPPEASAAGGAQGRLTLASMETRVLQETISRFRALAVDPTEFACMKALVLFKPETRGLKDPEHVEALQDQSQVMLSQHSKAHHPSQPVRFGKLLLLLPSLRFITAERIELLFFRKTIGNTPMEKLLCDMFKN

First: CC(C)CN(C(=O)CSc1nncn1C)C1CCS(=O)(=O)C1 (stereo not given)
Second: COc1ccc2oc(C(=O)N(CC(C)C)C3CCS(=O)(=O)C3)c(C)c2c1 (stereo not given)
The inhibition of corepressor binding of the first is lower: 2.15% for the first, 3.14% for the second.

Compared with `COC(C)(C)[C@]12CC(O)(C(C)C)ON1[C@H]1CCCCC1N2O` (stereo not given in full), `CCC[C@H]1CCCC/C=C\CCCC(=O)OCCN1C(=O)OC(C)(C)C` is lower in inhibition of corepressor binding: -1% for the first, -1.54% for the second.

First: CCCCSc1nc2c(c(=O)n1CC)SC(C)C2 (stereo not given)
Second: C=CCNC(=O)CSc1nc2sc(C)c(C)c2c(=O)[nH]1
The inhibition of corepressor binding of the first is higher: 4.84% for the first, -1.07% for the second.

First: O=c1ccc2c(-c3ccccc3S(=O)(=O)O)c3ccc(O)c(O)c3oc-2c1O
Second: CCOc1cc(C2C(C(=O)c3ccco3)=C(O)C(=O)N2Cc2ccccc2)ccc1O (stereo not given)
The inhibition of corepressor binding of the first is higher: 13.9% for the first, 5.32% for the second.

Compared with `O=C(CSc1nc2c(cnn2-c2ccc(F)cc2)c(=O)[nH]1)N1CCCCCC1`, `O=C(CCNS(=O)(=O)c1cccs1)N1CCN(c2ccc(F)cc2)CC1` is higher in inhibition of corepressor binding: -0.57% for the first, 0.06% for the second.

Going from `CC(=O)N1CCC(C(=O)Nc2nc(-c3ccccc3)ns2)CC1` to `O=C(NNC(=O)C1CCC1)c1ccccc1`, the inhibition of corepressor binding rises from 1.17% to 3.19%.

Compared with `Cc1csc(Nc2ccc(Cl)cc2)[n+]1-c1ccc(Cl)cc1`, `Cc1ccc(Nc2nc(Cl)c(C=O)s2)cc1` is higher in inhibition of corepressor binding: -0.2% for the first, 3.15% for the second.

Compared with `FC(F)Oc1ccccc1NC(=S)Nc1cccc(Cl)c1Cl`, `ONC(=Nc1ccccc1)c1ccccc1Cl` is lower in inhibition of corepressor binding: 3.12% for the first, -0.75% for the second.

First: Cc1ccc(NC(=O)C2(N3CCC3=O)CCCCC2)cc1
Second: CCOC(=O)c1ccc(NC(=S)N2CCCC2)cc1
The inhibition of corepressor binding of the first is higher: 3.49% for the first, 0.82% for the second.

Going from `O=C(/C=C/c1cccc([N+](=O)[O-])c1)NCCSCc1ccco1` to `Cc1ccc(C(=O)N/C(=C/c2ccc(-c3cccc([N+](=O)[O-])c3)o2)C(=O)NCCCN(C)C)cc1`, the inhibition of corepressor binding falls from 0.28% to -3.84%.

Going from `Cc1ccc2c(c1)N(CC(=O)N1CCC(C)CC1)C(=O)c1cccnc1O2` to `COc1cc(C(=O)Nc2ncccc2C)ccc1OCC(=O)N1CCOCC1`, the inhibition of corepressor binding falls from 3.77% to 2.79%.

Going from `CCOc1ccc2nc(C(=O)N3CCCC(C)C3)sc2c1` (stereo not given) to `COc1cc(OC)c(C(=O)N2CCCC2)cc1OC`, the inhibition of corepressor binding rises from -1.62% to 2.23%.

Compared with `COc1cccc(CNC(=O)c2cccnc2Sc2ccc(Cl)cc2)c1`, `CN(c1ccccc1)S(=O)(=O)c1cccc(NC(=O)Cc2ccc(Cl)cc2)c1` is higher in inhibition of corepressor binding: 0.2% for the first, 4.43% for the second.

Going from `Cc1cc(C)c(C)c(S(=O)(=O)N2CCN(C(=O)c3ccc4c(=O)n5c(nc4c3)CCC5)CC2)c1C` to `COc1ccc(N2CCN(C(=O)C3CCN(S(=O)(=O)c4ccc(C)cc4)CC3)CC2)cc1`, the inhibition of corepressor binding rises from -2.52% to 6.37%.

Going from `O=C(Nc1nccs1)C1CCN(S(=O)(=O)c2ccc(Cl)c(C(F)(F)F)c2)CC1` to `O=C(Nc1ccccn1)C1CCN(S(=O)(=O)c2ccc3c(c2)OCCO3)CC1`, the inhibition of corepressor binding falls from 5.22% to 2.07%.

Compared with `O=C(N[C@@H](Cc1ccccc1)C(=O)OCc1ccccc1)c1nc[nH]c1C(=O)NC1CCNCC1`, `OC(c1ccccc1)c1nccn1Cc1ccccc1` (stereo not given) is lower in inhibition of corepressor binding: 1.4% for the first, -1.45% for the second.

Going from `COc1ccc(C(=O)OCC(=O)c2ccc(Cl)s2)c(OC)c1OC` to `COc1cc2[nH]c(=S)n(Cc3ccc(F)cc3)c(=O)c2cc1OC`, the inhibition of corepressor binding falls from -1.77% to -2.77%.

Compared with `CCOC(=O)c1ccc(N=C2SC(C(=O)NC)CC(=O)N2CCc2ccccc2)cc1` (stereo not given), `CN(C(=O)CN1C(=O)NC(C)(CCc2ccccc2)C1=O)c1ccccc1` (stereo not given) is higher in inhibition of corepressor binding: -2.67% for the first, 3.26% for the second.

Compared with `COc1cc2[nH]c(=S)n(CCN3CCCCC3C)c(=O)c2cc1OC` (stereo not given), `COc1ccc(C2CC(=O)Nc3sc(=N)c4c(N)c(C#N)c(N)nc4c32)cc1OC` (stereo not given) is lower in inhibition of corepressor binding: 0.84% for the first, -3.58% for the second.

Going from `Cc1ccc(CN(N=Nc2nonc2N)c2nonc2N)c(C)c1` to `CCOC(=O)c1c(NC(=O)CSc2nnc(CNc3ccc(C)cc3C)o2)sc(C)c1C`, the inhibition of corepressor binding falls from -0.3% to -0.79%.

Going from `CC(=O)N=c1ncn(CC(COC(C)=O)OC(C)=O)c2nc[nH]c12` (stereo not given) to `CCOc1cc(NC(=O)CCl)c(OCC)cc1NC(C)=O`, the inhibition of corepressor binding falls from 0.37% to -2.07%.

Going from `COc1ccc2cc(-c3[nH]ncc3CNCCn3nc(C)cc3C)ccc2c1` to `COc1ccc(C)cc1S(=O)(=O)NCCc1ccccc1`, the inhibition of corepressor binding rises from 1.22% to 2.48%.

Going from `Cc1nc(SCC(=O)NC2CCCC2)[nH]c(=O)c1C` to `CCCc1cc(=O)[nH]c(SCC(=O)Nc2sc3c(c2C#N)CCCC3)n1`, the inhibition of corepressor binding rises from -2.03% to 1.75%.

First: O=C(c1ccc(Br)o1)N(c1ccccn1)C1CCCCC1
Second: CCOc1ccccc1N(CC(=O)NC1CCCCC1)C(=O)CCCC(=O)Nc1ccccn1
The inhibition of corepressor binding of the first is lower: -1.56% for the first, 2.15% for the second.

Compared with `CCOc1ccc(NC(=O)N2CC=C(n3c(=O)[nH]c4ccccc43)CC2)cc1`, `O=[N+]([O-])c1ccc(NC(=S)N2CCN(c3ccccn3)CC2)cc1` is higher in inhibition of corepressor binding: 1.76% for the first, 4% for the second.

First: CCN1CCN(C(=O)C2(NC(=O)Nc3cccc(F)c3)CCCCC2)CC1
Second: O=C(CNCc1ccco1)Nc1cc(S(=O)(=O)N2CCOCC2)ccc1N1CCCC1
The inhibition of corepressor binding of the first is lower: 2.38% for the first, 6.04% for the second.

Going from `CCCCC(=O)Nc1c2c(nn1-c1ccc([N+](=O)[O-])cc1)CS(=O)(=O)C2` to `Cc1ccc(CC(=O)Nc2ccc(S(=O)(=O)N3CCOCC3)cc2)cc1C`, the inhibition of corepressor binding falls from 2.14% to 1.54%.

Going from `CSc1nc2c(c(=O)[nH]1)C(c1cccc(Cl)c1Cl)CC(=O)N2` (stereo not given) to `O=c1[nH]cccc1-c1nc2ccccc2n1Cc1ccc(Cl)cc1`, the inhibition of corepressor binding falls from 5.66% to 5.14%.

Going from `CN(C)CCOc1cccc(Br)c1` to `COc1cccc(N(CC(=O)NCCSc2ccccn2)S(C)(=O)=O)c1`, the inhibition of corepressor binding falls from -0.9% to -2.09%.

Compared with `O=[N+]([O-])/C(N=Nc1ccccc1)=N\Nc1ccccc1`, `NNC(=O)CSc1nnc(-c2ccccc2)n1-c1ccccc1` is higher in inhibition of corepressor binding: -0.3% for the first, 3.63% for the second.

First: CCc1ccc(CN(C)C(=O)C2CCC(=O)N(Cc3cccc(OC)c3)C2)nc1 (stereo not given)
Second: COc1ccccc1C(C)NC(=O)Cc1ccsc1 (stereo not given)
The inhibition of corepressor binding of the first is lower: -4.58% for the first, 2.21% for the second.

Going from `C/C(=N/O)c1ccc(N2C(=O)C3C4C=CC(C3C2=O)C2C3C(=O)N(c5ccc(/C(C)=N/O)cc5)C(=O)C3C42)cc1` (stereo not given) to `COC(=O)C1(C)NC(c2ccccc2OC)C2C(=O)N(c3ccccc3)C(=O)C21` (stereo not given), the inhibition of corepressor binding rises from -3.35% to 1.42%.

Going from `Cc1c(Cl)cccc1NC(=O)[C@@]1(CC(=O)O)CC(/C=C/c2ccccc2)=NO1` to `O=C(C1=C(O)C(=O)N(Cc2ccccc2)C1c1ccco1)c1ccco1` (stereo not given), the inhibition of corepressor binding rises from -2.16% to 13%.

Going from `O=C(CCCCO)c1ccc(O)c(Cl)c1` to `CC(C)C[C@@H](N)c1nnc(SCC(=O)c2ccc(Cl)cc2)o1`, the inhibition of corepressor binding rises from -2.2% to -0.27%.

Going from `O=C(COC(=O)Cc1ccc(Br)cc1)Nc1c(F)c(F)c(F)c(F)c1F` to `N#Cc1ccc(C(=O)OCC(=O)NC(=O)NC2CCCCC2)cc1`, the inhibition of corepressor binding rises from -1.39% to 0.11%.

Going from `O=c1cnnc(Nc2ccccc2F)[nH]1` to `O=S(=O)(Nc1n[nH]c(C(F)(F)F)n1)c1ccccc1`, the inhibition of corepressor binding rises from 3.47% to 6.01%.

First: Oc1c(Br)cc(/C=N/NC(=S)NCC2CCCO2)cc1Br (stereo not given)
Second: O=C(Cn1cncn1)N/N=C/c1c2ccccc2cc2ccccc12
The inhibition of corepressor binding of the first is higher: 1.11% for the first, -7.82% for the second.

Going from `O=C(NCCO)C(=O)NCC(c1ccc2c(c1)OCO2)N1CCN(c2ccc(F)cc2)CC1` (stereo not given) to `O=C(NCC(c1ccco1)N1CCc2ccccc21)c1cccc(F)c1` (stereo not given), the inhibition of corepressor binding rises from -1.84% to -1.2%.

Going from `CC1(C)C2CCC1(CS(=O)(=O)NCCc1c[nH]c3ccccc13)C(=O)C2` (stereo not given) to `CC1(C)CC(O)C(CCC(O)c2ccccc2)C(C)(C)N1` (stereo not given), the inhibition of corepressor binding rises from -2.06% to 0.53%.

Going from `Cc1c(Cl)c([N+](=O)[O-])nn1CC(=O)NCCCN1CCOCC1` to `CCOC(=O)N1CCC(=NNC(N)=O)CC1`, the inhibition of corepressor binding falls from 4.17% to 0.68%.

First: CC1(C)CN(c2ccc(-c3ccnc4ncnn34)cc2)C1=O
Second: O=C1NC(c2ccccc2)=NC1(Nc1ccccn1)C(F)(F)F (stereo not given)
The inhibition of corepressor binding of the first is lower: -0.76% for the first, 0.74% for the second.

Compared with `Fc1ccc(CNc2nc3ccccc3n3nnnc23)cc1`, `NS(=O)(=O)c1ccc(NC2=CC(c3ccc(F)cc3)N(c3ccc(S(N)(=O)=O)cc3)C2=O)cc1` (stereo not given) is higher in inhibition of corepressor binding: -0.09% for the first, 1.09% for the second.

Going from `CC(C)(C)NC(=O)/C(=C/c1cccnc1)NC(=O)c1ccco1` to `NC(=O)c1cc(S(=O)(=O)NCCCc2ccco2)cs1`, the inhibition of corepressor binding rises from -5.01% to 2.54%.

Going from `O=C(NCCCNC(=O)NC1CCCCC1)NC1CCCCC1` to `O=C(COC(=O)c1ccccc1SCC(=O)NC1CCCCC1)NC1CCCCC1`, the inhibition of corepressor binding falls from 1.65% to -5.62%.

In the case of `Cc1ccc(C(C)C)c(OCc2nnc(SCC(=O)Nc3nccs3)n2C)c1`, the inhibition of corepressor binding is reported as 2.5%.

For `CC(=O)c1sc2nc(SCC(=O)N3CCCCC3)[nH]c(=O)c2c1C`, the inhibition of corepressor binding was 29.3% (active).
For `COc1cc2[nH]c(=S)n(Cc3ccc(C)o3)c(=O)c2cc1OC`, the inhibition of corepressor binding was 23.2% (active).
`N#Cc1c(N)nc2c3c(sc(=N)c2c1N)NC(=O)CC3c1ccccc1Cl` (stereo not given) was tested, and the inhibition of corepressor binding was 27.7% (active).
With `CC(C)c1ccc(C2C(C(=O)c3ccco3)=C(O)C(=O)N2CC2CCCO2)cc1` (stereo not given) the inhibition of corepressor binding was 22.2% (active).
For `N#Cc1ccccc1Sc1ccccc1C(=O)OCC(=O)NC1CCCCC1`, the inhibition of corepressor binding was 26.6% (active).
With `CCOC(=O)c1ccc(NC(=S)N2CCN(c3ccccn3)CC2)cc1` the inhibition of corepressor binding was 43.1% (active).
